Laboratory results taken from ChEMBL document CHEMBL1142339, “Carbamoylphosphonate matrix metalloproteinase inhibitors 6: cis-2-aminocyclohexylcarbamoylphosphonic acid, a novel orally active antimetastatic matrix metalloproteinase-2 selective inhibitor--synthesis and pharmacodynamic and pharmacokinetic analysis” (J Med Chem, 2008).

Experiments:
Mus musculus [1] = assay: Acute toxicity in C57B1 mouse at 50 to 500 mg/kg; type: organism-based; set-up: dose 50-500 mg/kg; conditions: in vivo
Outline: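 C57Bl mice dosed intraperitoneally daily for two weeks at 50, 250 and 500 mg/kg; monitored for toxic signs and behavioural and nutritional status.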

[2] = Reduction of metastasis formation in SCID mouse bearing human prostate tumor cells at 50 mg/kg, ip; type: functional; set-up: scale not given: the % may be the effect or the level left; conditions: route intraperitoneal
Outline: (§1)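 Luciferase-transfected human prostate tumour cells implanted orthotopically into the prostate of SCID mice; daily ip dosing except weekends for six weeks. Primary tumour growth and metastasis followed weekly by luciferin bioluminescence imaging with a CCD camera.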

Mus musculus [3] = assay: Time over MIC in C57B1 mouse at 150 mg/kg, po; type: ADME, organism-based; set-up: dose 150 mg/kg, route oral; conditions: in vivo
Outline: (§2)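 Compound dissolved in normal saline/water 60/40 (20 mg/mL). Rats: fasted 12 h before and first 12 h; blood sampled 5–240 min after iv, to 8 h oral, to 24 h ip; urine collected at 24 and 48 h in metabolic cages. Mice (22–25 g, fasted 12 h): portal-vein blood under ether at 0–720 min, one mouse per time point. Plasma quantified by HPLC-MS with acyclovir internal standard.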

[4] = Elimination half life in Wistar rat at 150 mg/kg, po; type: ADME, organism-based; set-up: dose 150 mg/kg, route oral; conditions: in vivo; outline: as §2
[5] = target: T1, 72 kDa type IV collagenase (Homo sapiens, UniProt P08253); conditions: 100 uM
Target sequence in this assay (P08253 110-660 limits assumed): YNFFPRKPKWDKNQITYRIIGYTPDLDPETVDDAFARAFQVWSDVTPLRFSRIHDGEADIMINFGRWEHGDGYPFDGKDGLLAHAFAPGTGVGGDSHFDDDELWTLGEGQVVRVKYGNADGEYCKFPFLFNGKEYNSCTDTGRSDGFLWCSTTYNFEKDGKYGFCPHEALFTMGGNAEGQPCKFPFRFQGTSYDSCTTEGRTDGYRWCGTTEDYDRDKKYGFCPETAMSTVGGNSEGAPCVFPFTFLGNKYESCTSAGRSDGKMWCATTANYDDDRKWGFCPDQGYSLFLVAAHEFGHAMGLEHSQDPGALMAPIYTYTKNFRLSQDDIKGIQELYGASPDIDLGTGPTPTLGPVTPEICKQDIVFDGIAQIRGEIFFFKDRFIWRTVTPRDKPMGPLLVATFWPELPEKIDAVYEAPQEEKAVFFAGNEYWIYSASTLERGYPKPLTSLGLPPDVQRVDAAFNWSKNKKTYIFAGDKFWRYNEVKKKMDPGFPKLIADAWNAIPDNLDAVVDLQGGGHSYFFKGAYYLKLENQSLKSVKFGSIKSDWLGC

[6] = Apparent permeability in Wistar rat colon in Using diffusion chamber; type: ADME, tissue-based; conditions: not told
Outline: (§3)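 Everted-free intestinal segments (jejunum, ileum, colon) from four animals mounted in Ussing chambers; compound at 600 µg/mL in mucosa buffer added to the mucosal side. Serosal samples taken at 30, 60, 90, 120, 150 min, mucosal at 0 and 150 min, with buffer replacement. Quantified by HPLC-MS; Papp reported with SD.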

[7] = Apparent permeability in Wistar rat ileum in using diffusion chamber; type: ADME, tissue-based; outline: as §3
B16-F10 [8] = assay: Inhibition of metastasis formation in lungs of C57B1 mouse bearing B16F10 cells at 12.5 to 50 mg/kg, ip after 21 days; type: functional, Lung; conditions: dose mg/kg 12.5-50; route intraperitoneal
Outline: (§4)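 Female C57Bl mice given 50k B16F10 cells via tail vein; dosing started the same day, daily except weekends for three weeks, in PBS, ip or oral (dose-response 12.5–50 mg/kg ip). Lungs fixed at day 21 and metastatic foci counted; eight mice per group.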

[9] = Elimination half life in Wistar rat at 50 mg/kg, iv; type: ADME, organism-based; set-up: dose 50 mg/kg, route intravenous; conditions: in vivo; outline: as §2
[10] = Cmax in Wistar rat at 150 mg/kg, ip; type: ADME, organism-based; set-up: dose 150 mg/kg, route intraperitoneal; conditions: in vivo; outline: as §2
[11] = target: T1, 72 kDa type IV collagenase; assay: Inhibition of human recombinant MMP2
Outline: (§5)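 Human recombinant enzymes each incubated at four concentrations with a suitable colorimetric or fluorogenic peptide substrate for 3 h. Inhibitor tested at four to six concentrations. Activity read as colorimetric or fluorescence change on a plate reader.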
Target sequence in this assay (P08253 whole entry, the tested form may be a part): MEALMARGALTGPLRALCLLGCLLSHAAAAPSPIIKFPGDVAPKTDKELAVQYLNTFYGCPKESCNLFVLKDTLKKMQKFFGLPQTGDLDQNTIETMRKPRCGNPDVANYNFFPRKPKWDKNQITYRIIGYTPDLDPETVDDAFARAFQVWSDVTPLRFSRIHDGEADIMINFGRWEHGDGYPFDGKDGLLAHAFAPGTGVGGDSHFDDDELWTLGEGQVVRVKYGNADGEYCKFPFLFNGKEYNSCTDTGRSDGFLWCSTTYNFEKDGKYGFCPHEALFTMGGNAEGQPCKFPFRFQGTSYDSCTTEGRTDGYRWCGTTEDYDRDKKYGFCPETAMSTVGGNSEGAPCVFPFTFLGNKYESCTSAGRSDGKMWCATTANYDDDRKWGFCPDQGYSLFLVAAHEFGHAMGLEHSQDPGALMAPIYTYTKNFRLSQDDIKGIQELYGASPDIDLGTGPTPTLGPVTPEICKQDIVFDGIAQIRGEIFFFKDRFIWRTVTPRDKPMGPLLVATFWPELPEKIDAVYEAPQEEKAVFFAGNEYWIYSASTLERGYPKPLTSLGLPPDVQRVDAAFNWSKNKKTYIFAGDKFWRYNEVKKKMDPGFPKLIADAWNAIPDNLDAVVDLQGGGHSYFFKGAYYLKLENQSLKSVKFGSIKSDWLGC

[12] = Elimination half life in Wistar rat at 150 mg/kg, ip; type: ADME, organism-based; set-up: dose 150 mg/kg, route intraperitoneal; conditions: in vivo; outline: as §2
[13] = Clearance in Wistar rat at 50 mg/kg, iv; type: ADME, organism-based; set-up: dose 50 mg/kg, route intravenous; conditions: in vivo; outline: as §2
[14] = Tmax in Wistar rat at 150 mg/kg, po; type: ADME, organism-based; set-up: dose 150 mg/kg, route oral; conditions: in vivo; outline: as §2
B16-F10 [15] = assay: Reduction in tumor colonization in C57B1 mouse bearing B16F10 cells at 50 mg/kg, ip after 21 days; type: functional; set-up: scale not given: the % may be the effect or the level left; conditions: route intraperitoneal; outline: as §4
Rattus norvegicus [16] = assay: Time over MIC in Wistar rat at 150 mg/kg, ip; type: ADME, organism-based; set-up: dose 150 mg/kg, route intraperitoneal; conditions: in vivo; outline: as §2
[17] = Apparent permeability in C57B1 mouse jejunum in using diffusion chamber; type: ADME, tissue-based
[18] = target: Disintegrin and metalloproteinase domain-containing protein 17 (Homo sapiens, UniProt P78536); assay: Inhibition of human recombinant TACE
Disintegrin and metalloproteinase domain-containing protein 17, sequence (P78536 whole entry, the tested form may be a part): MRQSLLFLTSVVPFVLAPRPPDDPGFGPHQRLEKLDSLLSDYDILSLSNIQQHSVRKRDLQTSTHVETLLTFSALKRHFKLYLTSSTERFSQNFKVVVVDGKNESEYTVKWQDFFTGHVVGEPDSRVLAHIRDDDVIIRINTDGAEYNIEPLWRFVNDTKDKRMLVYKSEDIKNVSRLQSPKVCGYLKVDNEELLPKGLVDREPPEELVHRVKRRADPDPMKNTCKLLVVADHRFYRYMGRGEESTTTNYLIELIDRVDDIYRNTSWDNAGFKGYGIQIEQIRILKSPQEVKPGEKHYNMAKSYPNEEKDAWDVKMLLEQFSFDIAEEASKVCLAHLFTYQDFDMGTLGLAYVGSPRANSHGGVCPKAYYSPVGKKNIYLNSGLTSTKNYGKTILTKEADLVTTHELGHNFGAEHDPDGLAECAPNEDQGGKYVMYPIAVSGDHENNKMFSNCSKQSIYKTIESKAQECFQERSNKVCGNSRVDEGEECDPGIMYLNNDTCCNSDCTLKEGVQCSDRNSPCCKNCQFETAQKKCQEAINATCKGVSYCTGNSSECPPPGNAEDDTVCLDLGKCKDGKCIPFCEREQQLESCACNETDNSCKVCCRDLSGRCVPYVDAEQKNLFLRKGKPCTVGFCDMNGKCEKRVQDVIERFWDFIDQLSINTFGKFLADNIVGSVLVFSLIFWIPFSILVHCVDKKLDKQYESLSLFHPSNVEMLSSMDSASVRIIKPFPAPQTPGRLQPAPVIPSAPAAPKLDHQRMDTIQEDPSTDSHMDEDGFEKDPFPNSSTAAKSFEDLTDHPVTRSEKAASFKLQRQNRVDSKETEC
Outline: (§6)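 Purified human recombinant enzyme tested at four different concentrations against the matching colorimetric or fluorescent peptide substrate for 3 h, with inhibitor at four to six concentrations. Activity was read as a colour or fluorescence change on a plate reader, and IC50 was calculated from these readings.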

[19] = Volume of distribution at steady state in Wistar rat at 50 mg/kg, iv; type: ADME, organism-based; set-up: dose 50 mg/kg, route intravenous; conditions: in vivo, read-out: Vdss; outline: as §2
Interstitial collagenase = target: T2, Interstitial collagenase (Homo sapiens, UniProt P03956); assay: Inhibition of human recombinant MMP1; outline: as §6
T2 sequence (P03956 whole entry): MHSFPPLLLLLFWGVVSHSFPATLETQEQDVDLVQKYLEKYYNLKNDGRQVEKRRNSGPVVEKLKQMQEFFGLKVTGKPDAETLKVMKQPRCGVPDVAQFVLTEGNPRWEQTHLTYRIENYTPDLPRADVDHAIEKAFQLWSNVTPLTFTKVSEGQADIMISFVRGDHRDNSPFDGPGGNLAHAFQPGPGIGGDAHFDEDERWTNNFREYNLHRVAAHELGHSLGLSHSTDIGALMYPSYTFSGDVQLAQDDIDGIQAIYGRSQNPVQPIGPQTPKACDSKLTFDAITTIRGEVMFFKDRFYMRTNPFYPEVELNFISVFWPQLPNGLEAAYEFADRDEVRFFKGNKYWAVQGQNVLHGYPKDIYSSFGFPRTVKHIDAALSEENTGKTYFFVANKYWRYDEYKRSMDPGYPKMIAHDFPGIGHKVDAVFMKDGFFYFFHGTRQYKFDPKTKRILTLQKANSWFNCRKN

[20] = AUC in C57B1 mouse at 150 mg/kg, po; type: ADME, organism-based; set-up: dose 150 mg/kg, route oral; conditions: plasma; outline: as §2
[21] = Half life in C57B1 mouse at 150 mg/kg, po; type: ADME, organism-based; set-up: dose 150 mg/kg, route oral; conditions: in vivo; outline: as §2
Rattus norvegicus [22] = assay: Time over MIC in Wistar rat at 50 mg/kg, iv; type: ADME, organism-based; set-up: dose 50 mg/kg, route intravenous; conditions: in vivo; outline: as §2
[23] = Bioavailability in Wistar rat at 150 mg/kg, ip; type: ADME, organism-based; conditions: in vivo; outline: as §2
[24] = AUC in Wistar rat at 150 mg/kg, ip; type: ADME, organism-based; set-up: dose 150 mg/kg, route intraperitoneal; conditions: plasma; outline: as §2
[25] = Bioavailability in Wistar rat at 150 mg/kg, po; type: ADME, organism-based; conditions: in vivo; outline: as §2
[26] = target: Matrix metalloproteinase-9 (Homo sapiens, UniProt P14780); assay: Inhibition of human recombinant MMP9; outline: as §5
Matrix metalloproteinase-9, sequence (P14780 whole entry): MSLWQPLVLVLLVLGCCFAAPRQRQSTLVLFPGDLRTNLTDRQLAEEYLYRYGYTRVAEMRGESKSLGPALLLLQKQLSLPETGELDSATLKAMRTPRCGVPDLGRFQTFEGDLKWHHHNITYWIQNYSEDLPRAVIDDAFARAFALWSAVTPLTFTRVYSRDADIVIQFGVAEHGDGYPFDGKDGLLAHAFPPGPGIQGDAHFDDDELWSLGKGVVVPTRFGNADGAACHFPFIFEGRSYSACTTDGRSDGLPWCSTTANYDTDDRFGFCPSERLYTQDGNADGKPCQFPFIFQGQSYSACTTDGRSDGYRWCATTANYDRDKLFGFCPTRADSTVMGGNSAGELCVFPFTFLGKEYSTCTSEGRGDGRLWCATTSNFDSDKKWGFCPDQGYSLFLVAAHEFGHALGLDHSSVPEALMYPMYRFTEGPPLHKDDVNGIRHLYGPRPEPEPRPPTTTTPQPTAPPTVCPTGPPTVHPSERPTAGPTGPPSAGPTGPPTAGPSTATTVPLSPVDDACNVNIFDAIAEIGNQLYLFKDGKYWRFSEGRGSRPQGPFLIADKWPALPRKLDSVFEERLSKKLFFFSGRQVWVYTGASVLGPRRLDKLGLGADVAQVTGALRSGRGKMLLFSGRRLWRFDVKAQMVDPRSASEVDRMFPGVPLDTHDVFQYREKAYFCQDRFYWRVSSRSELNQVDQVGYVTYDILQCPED

[27] = Cmax in C57B1 mouse at 150 mg/kg, po; type: ADME, organism-based; set-up: dose 150 mg/kg, route oral; conditions: in vivo; outline: as §2
[28] = Apparent permeability in C57B1 mouse colon in using diffusion chamber; type: ADME, tissue-based; conditions: not told
[29] = Cmax in Wistar rat at 50 mg/kg, iv; type: ADME, organism-based; set-up: dose 50 mg/kg, route intravenous; conditions: in vivo; outline: as §2
Rattus norvegicus [30] = assay: Time over MIC in Wistar rat at 150 mg/kg, po; type: ADME, organism-based; set-up: dose 150 mg/kg, route oral; conditions: in vivo; outline: as §2
[31] = Cmax in Wistar rat at 150 mg/kg, po; type: ADME, organism-based; set-up: dose 150 mg/kg, route oral; conditions: in vivo; outline: as §2
[32] = target: Macrophage metalloelastase (Homo sapiens, UniProt P39900); assay: Inhibition of human recombinant MMP12; outline: as §6
Macrophage metalloelastase, sequence (P39900 whole entry): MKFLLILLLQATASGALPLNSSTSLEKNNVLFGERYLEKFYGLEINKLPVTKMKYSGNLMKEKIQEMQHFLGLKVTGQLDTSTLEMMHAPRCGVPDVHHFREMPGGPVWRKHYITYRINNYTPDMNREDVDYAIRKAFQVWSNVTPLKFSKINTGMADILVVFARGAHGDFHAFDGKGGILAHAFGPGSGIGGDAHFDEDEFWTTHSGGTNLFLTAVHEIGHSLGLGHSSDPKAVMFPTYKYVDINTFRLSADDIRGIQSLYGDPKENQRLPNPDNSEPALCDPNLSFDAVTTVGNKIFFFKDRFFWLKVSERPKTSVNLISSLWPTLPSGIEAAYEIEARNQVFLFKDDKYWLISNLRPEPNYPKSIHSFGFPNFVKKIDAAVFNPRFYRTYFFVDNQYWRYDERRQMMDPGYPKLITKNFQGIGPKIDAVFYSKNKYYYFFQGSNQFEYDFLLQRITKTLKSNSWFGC

[33] = Tmax in Wistar rat at 150 mg/kg, ip; type: ADME, organism-based; set-up: dose 150 mg/kg, route intraperitoneal; conditions: in vivo; outline: as §2
B16-F10 [34] = assay: Reduction in tumor colonization in of C57B1 mouse bearing B16F10 cells at 50 mg/kg, po after 21 days; type: functional; set-up: scale not given: the % may be the effect or the level left; outline: as §4
[35] = Reduction of local tumor growth in SCID mouse bearing human prostate tumor cells at 50 mg/kg, ip; type: functional; set-up: scale not given: the % may be the effect or the level left; conditions: route intraperitoneal; outline: as §1
[36] = AUC in Wistar rat at 50 mg/kg, iv; type: ADME, organism-based; set-up: dose 50 mg/kg, route intravenous; conditions: plasma; outline: as §2
Neutrophil collagenase = Neutrophil collagenase (Homo sapiens, UniProt P22894); assay: Inhibition of human recombinant MMP8; outline: as §5
Neutrophil collagenase, sequence (P22894 whole entry): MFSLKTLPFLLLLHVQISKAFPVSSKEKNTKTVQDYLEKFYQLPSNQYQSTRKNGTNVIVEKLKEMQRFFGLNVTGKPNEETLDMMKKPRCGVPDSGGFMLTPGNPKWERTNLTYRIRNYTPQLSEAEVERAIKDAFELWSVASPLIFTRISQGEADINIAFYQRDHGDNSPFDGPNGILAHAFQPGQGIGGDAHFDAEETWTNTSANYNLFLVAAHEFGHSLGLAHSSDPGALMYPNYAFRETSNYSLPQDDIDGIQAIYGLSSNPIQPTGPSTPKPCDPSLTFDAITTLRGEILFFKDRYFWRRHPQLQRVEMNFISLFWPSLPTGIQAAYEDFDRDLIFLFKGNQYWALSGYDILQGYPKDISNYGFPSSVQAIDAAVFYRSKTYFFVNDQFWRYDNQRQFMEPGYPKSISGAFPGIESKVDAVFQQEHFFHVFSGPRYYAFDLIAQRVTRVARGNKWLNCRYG

Collagenase 3 = Collagenase 3 (Homo sapiens, UniProt P45452); assay: Inhibition of human recombinant MMP13; outline: as §5
Stromelysin-1 = Stromelysin-1 (Homo sapiens, UniProt P08254); assay: Inhibition of human recombinant MMP3; outline: as §5
Stromelysin-1, sequence (P08254 whole entry): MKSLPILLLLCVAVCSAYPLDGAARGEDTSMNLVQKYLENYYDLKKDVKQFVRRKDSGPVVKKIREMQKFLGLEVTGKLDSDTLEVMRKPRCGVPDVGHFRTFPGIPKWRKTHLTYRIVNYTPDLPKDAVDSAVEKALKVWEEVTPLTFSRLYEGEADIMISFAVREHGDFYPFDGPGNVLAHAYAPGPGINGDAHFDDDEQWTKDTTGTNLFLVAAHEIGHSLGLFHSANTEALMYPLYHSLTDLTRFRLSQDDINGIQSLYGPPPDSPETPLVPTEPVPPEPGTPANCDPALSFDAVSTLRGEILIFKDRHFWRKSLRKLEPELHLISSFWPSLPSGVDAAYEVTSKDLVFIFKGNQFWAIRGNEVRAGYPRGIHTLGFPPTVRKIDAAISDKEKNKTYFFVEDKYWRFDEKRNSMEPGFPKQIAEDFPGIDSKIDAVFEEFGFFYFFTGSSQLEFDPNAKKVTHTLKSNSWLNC

[37] = Tmax in C57B1 mouse at 150 mg/kg, po; type: ADME, organism-based; set-up: dose 150 mg/kg, route oral; conditions: in vivo; outline: as §2
[38] = Apparent permeability in Wistar rat jejunum in using diffusion chamber; type: ADME, tissue-based; outline: as §3
[39] = AUC in Wistar rat at 150 mg/kg, po; type: ADME, organism-based; set-up: dose 150 mg/kg, route oral; conditions: plasma; outline: as §2

What does the source list for `N[C@H]1CCCC[C@H]1NC(=O)P(=O)(O)O` (relative stereo)?
Activity (Mus musculus [1]): Non-toxic; Activity [2]: 90%; T>MIC (Mus musculus [3]): > 12 h; half-life [4]: 2.1 h; inhibition [5]: 90%; Papp [6]: 9.27 ×10⁻⁶ cm/s; Papp [7]: 7.01 ×10⁻⁶ cm/s; Inhibition (B16-F10 [8]): 50%; half-life [9]: 0.313 h; Cmax [10]: 144 µg/mL; IC50 [11]: 4 µM; half-life [12]: 1.8 h; clearance [13]: 6.9 mL/min/kg; Tmax [14]: 0.29 h; Activity (B16-F10 [15]): 85%; T>MIC (Rattus norvegicus [16]): > 24 h; Papp [17]: 8.3 ×10⁻⁶ cm/s; IC50 [18]: > 100 µM; Vd [19]: 0.186 L/kg; IC50 (Interstitial collagenase): > 100 µM; AUC [20]: 4500 ng·h/mL; half-life [21]: 13.5 h; T>MIC (Rattus norvegicus [22]): > 4 h; bioavailability [23]: 11.8%; AUC [24]: 44600 ng·h/mL; bioavailability [25]: 0.35%; IC50 [26]: 20 µM; Cmax [27]: 0.544 µg/mL; Papp [28]: 2.4 ×10⁻⁶ cm/s; Cmax [29]: 306 µg/mL; T>MIC (Rattus norvegicus [30]): > 6 h; Cmax [31]: 0.712 µg/mL; IC50 [32]: > 100 µM; Tmax [33]: 30 s; Activity (B16-F10 [34]): 95%; Activity [35]: 60%; AUC [36]: 127000 ng·h/mL; IC50 (Neutrophil collagenase): > 100 µM; IC50 (Collagenase 3): > 100 µM; IC50 (Stromelysin-1): > 100 µM; Tmax [37]: 1 h; Papp [38]: 7.9 ×10⁻⁶ cm/s; AUC [39]: 1320 ng·h/mL

For `N[C@@H]1CCCC[C@H]1NC(=O)P(=O)(O)O` (relative stereo), which IC50 [11] is on record?
Its IC50 is > 100 µM.

What about the IC50 [18] of the same molecule?
Its IC50 is > 100 µM.

What about the IC50 (Interstitial collagenase) of the same molecule?
The IC50 was 90 µM.

What about the IC50 [26] of the same molecule?
The IC50 was > 100 µM.

What about the IC50 [32] of the same molecule?
The IC50 was > 100 µM.

And the IC50 (Neutrophil collagenase)?
The IC50 was 50 µM.

And the IC50 (Collagenase 3)?
The IC50 was 55 µM.

And the IC50 (Stromelysin-1)?
Its IC50 is 25 µM.
